Laboratory results as given in ChEMBL document CHEMBL1137240, “Conjugation of adenosine and hexa-(D-arginine) leads to a nanomolar bisubstrate-analog inhibitor of basophilic protein kinases” (J Med Chem, 2006).

Tests used:
[1] = molecular target: Serine/threonine-protein kinase PLK1 (Homo sapiens) (UniProt P53350); test: Percent residual activity, relative to control, of PLK1 at 1 uM concentration of inhibitor in presence of 5 uM ATP
How it was run: (§1)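 It is expressed as percent of activity in control incubations without inhibitor, as the mean of duplicate determinations. The protocol follows earlier published panel methods.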

[2] = molecular target: Ribosomal protein S6 kinase (P70S6K) (Homo sapiens) (UniProt Q9UBS0+P23443); test: Percent residual activity, relative to control, of P70S6K at 1 uM concentration of inhibitor in presence of 20 uM ATP; format: protein-complex assay; how it was run: as §1
[3] = molecular target: Glycogen synthase kinase-3 beta (Homo sapiens) (UniProt P49841); test: Percent residual activity, relative to control, of GSK3 beta at 1uM concentration of inhibitor in presence of 5uM ATP; how it was run: as §1
[4] = molecular target: Ribosomal protein S6 kinase alpha-1 (Homo sapiens) (UniProt Q15418); test: Percent residual activity, relative to control, of MAPKAP-K1a/Rsk1 at 1 uM concentration of inhibitor in presence of 50 uM ATP; how it was run: as §1
[5] = molecular target: Serine/threonine-protein kinase N2 (Homo sapiens) (UniProt Q16513); test: Percent residual activity, relative to control, of PRK2 at 1 uM concentration of inhibitor in presence of 5 uM ATP; how it was run: as §1
[6] = molecular target: 3-phosphoinositide-dependent protein kinase 1 (Homo sapiens) (UniProt O15530); test: Percent residual activity, relative to control, of PDK1 at 1 uM concentration of inhibitor in presence of 20 uM ATP; how it was run: as §1
[7] = molecular target: Eukaryotic elongation factor 2 kinase (Homo sapiens) (UniProt O00418); test: Percent residual activity, relative to control, of EF2K at 1 uM concentration of inhibitor in presence of 5 uM ATP; how it was run: as §1
[8] = molecular target: Casein kinase II (Homo sapiens) (UniProt P67870+P68400+P19784); test: Percent residual activity, relative to control, of CK2 at 1 uM concentration of inhibitor in presence of 5 uM ATP; format: protein-complex assay; how it was run: as §1
[9] = molecular target: Serine/threonine-protein kinase Nek7 (Homo sapiens) (UniProt Q8TDX7); test: Percent residual activity, relative to control, of NEK7 at 1 uM concentration of inhibitor in presence of 20 uM ATP; how it was run: as §1
[10] = molecular target: Dual specificity mitogen-activated protein kinase kinase 1 (Homo sapiens) (UniProt Q02750); test: Percent residual activity, relative to control, of MKK1 at 1 uM concentration of inhibitor in presence of 5 uM ATP; how it was run: as §1
[11] = molecular target: Lymphokine-activated killer T-cell-originated protein kinase (Homo sapiens) (UniProt Q96KB5); test: Percent residual activity, relative to control, of PBK at 1uM concentration of inhibitor in presence of 50uM ATP; how it was run: as §1
[12] = molecular target: MAP/microtubule affinity-regulating kinase 3 (Homo sapiens) (UniProt P27448); test: Percent residual activity, relative to control, of MARK3 at 1uM concentration of inhibitor in presence of 5uM ATP; how it was run: as §1
[13] = molecular target: cAMP-dependent protein kinase catalytic subunit alpha (Homo sapiens, UniProt P17612); test: Inhibitory potency towards human cAPK C alpha in the presence of 100 uM ATP and 30 uM TAMRA-kemptide
How it was run: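 cAPK catalytic subunit (about 1 nM) incubated at 30 °C with inhibitor at various concentrations in 50 mM Hepes pH 7.5, 10 mM Mg acetate, 0.2 mg/mL BSA, 30 µM TAMRA-kemptide; reaction started with 100 µM ATP. Stopped at fixed times by 20-fold dilution in 75 mM phosphoric acid, then normal-phase TLC with fluorescence imaging (532 nm excitation). IC50 determined.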

[14] = molecular target: Mitogen-activated protein kinase 11 (Homo sapiens) (UniProt Q15759); test: Percent residual activity, relative to control, of SAPK2b/p38ss2 at 1 uM concentration of inhibitor in presence of 20 uM ATP; how it was run: as §1
[15] = molecular target: Serine/threonine-protein kinase Nek6 (Homo sapiens) (UniProt Q9HC98); test: Percent residual activity, relative to control, of NEK6 at 1 uM concentration of inhibitor in presence of 50 uM ATP; how it was run: as §1
[16] = molecular target: MAP kinase-interacting serine/threonine-protein kinase 2 (Homo sapiens) (UniProt Q9HBH9); test: Percent residual activity, relative to control, of MNK2 at 1 uM concentration of inhibitor in presence of 50 uM ATP; how it was run: as §1
[17] = molecular target: Serine/threonine-protein kinase Chk1 (Homo sapiens) (UniProt O14757); test: Percent residual activity, relative to control, of CHK1 at 1 uM concentration of inhibitor in presence of 20 uM ATP; how it was run: as §1
[18] = molecular target: Mitogen-activated protein kinase 1 (Homo sapiens) (UniProt P28482); test: Percent residual activity, relative to control, of MAPK2/ERK2 at 1 uM concentration of inhibitor in presence of 50 uM ATP; how it was run: as §1
[19] = molecular target: Serine/threonine-protein kinase Nek2 (Homo sapiens) (UniProt P51955); test: Percent residual activity, relative to control, of NEK2a at 1 uM concentration of inhibitor in presence of 50 uM ATP; how it was run: as §1
[20] = molecular target: MAP kinase-interacting serine/threonine-protein kinase 1 (Homo sapiens) (UniProt Q9BUB5); test: Percent residual activity, relative to control, of MNK1 at 1 uM concentration of inhibitor in presence of 50 uM ATP; how it was run: as §1
[21] = molecular target: Aurora kinase B (Homo sapiens) (UniProt Q96GD4); test: Percent residual activity, relative to control, of Aurora-B at 1 uM concentration of inhibitor in presence of 20 uM ATP; how it was run: as §1
[22] = molecular target: Protein kinase C alpha type (Homo sapiens) (UniProt P17252); test: Percent residual activity, relative to control, of PKC alpha at 1uM concentration of inhibitor in presence of 20uM ATP; how it was run: as §1
[23] = molecular target: Inhibitor of nuclear factor kappa-B kinase subunit beta (Homo sapiens) (UniProt O14920); test: Percent residual activity, relative to control, of IKK beta at 1 uM concentration of inhibitor in presence of 5 uM ATP
How it was run: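 Kinase panel assay run at an ATP concentration close to the kinase's Km. Inhibitor tested at 1 µM. Activity expressed as percent residual relative to control incubations without inhibitor, as the mean of duplicate determinations.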

[24] = molecular target: Cyclin-dependent kinase 2/cyclin A (Homo sapiens) (UniProt P24941+P20248+P78396); test: Percent residual activity, relative to control, of CDK2 (with cyclin A) at 1 uM concentration of inhibitor in presence of 20 uM ATP; format: protein-complex assay; how it was run: as §1
[25] = molecular target: Casein kinase I (Homo sapiens) (UniProt Q9HCP0+P78368+P48730+P49674+P48729); test: Percent residual activity, relative to control, of CK1 at 1 uM concentration of inhibitor in presence of 20 uM ATP; format: protein assay; how it was run: as §1

Sequence of Eukaryotic elongation factor 2 kinase (Homo sapiens) (O00418 whole entry): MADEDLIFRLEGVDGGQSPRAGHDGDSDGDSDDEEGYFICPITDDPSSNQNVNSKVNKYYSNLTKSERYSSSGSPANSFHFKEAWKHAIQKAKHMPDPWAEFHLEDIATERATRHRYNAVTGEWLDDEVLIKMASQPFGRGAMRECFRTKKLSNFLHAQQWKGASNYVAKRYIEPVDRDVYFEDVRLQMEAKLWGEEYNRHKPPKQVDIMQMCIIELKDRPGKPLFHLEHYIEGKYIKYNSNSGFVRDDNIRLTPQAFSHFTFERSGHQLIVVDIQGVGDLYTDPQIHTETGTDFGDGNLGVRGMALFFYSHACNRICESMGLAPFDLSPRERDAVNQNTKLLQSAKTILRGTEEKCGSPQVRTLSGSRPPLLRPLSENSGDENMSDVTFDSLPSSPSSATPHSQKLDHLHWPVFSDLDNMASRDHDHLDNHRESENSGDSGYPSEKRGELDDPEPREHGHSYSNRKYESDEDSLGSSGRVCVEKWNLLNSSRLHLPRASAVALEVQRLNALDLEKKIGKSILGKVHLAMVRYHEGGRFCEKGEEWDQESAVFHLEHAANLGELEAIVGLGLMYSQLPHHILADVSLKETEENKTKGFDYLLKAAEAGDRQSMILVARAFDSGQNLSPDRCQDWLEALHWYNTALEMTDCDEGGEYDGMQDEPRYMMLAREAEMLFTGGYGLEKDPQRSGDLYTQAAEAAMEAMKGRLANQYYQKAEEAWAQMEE
Sequence of Glycogen synthase kinase-3 beta (Homo sapiens) (P49841 whole entry, looked up): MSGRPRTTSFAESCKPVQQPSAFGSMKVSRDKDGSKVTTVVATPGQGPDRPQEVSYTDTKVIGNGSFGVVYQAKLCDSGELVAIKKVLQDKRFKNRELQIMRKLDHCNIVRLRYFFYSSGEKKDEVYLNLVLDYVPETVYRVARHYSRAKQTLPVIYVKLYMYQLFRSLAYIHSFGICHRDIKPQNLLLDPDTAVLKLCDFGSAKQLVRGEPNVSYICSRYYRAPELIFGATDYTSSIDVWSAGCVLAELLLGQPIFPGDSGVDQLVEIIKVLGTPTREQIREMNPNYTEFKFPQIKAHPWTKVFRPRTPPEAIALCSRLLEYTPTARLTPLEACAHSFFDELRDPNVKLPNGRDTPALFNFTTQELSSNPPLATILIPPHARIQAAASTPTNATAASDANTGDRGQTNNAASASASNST
Sequence of Serine/threonine-protein kinase N2 (Homo sapiens) (Q16513 whole entry, looked up): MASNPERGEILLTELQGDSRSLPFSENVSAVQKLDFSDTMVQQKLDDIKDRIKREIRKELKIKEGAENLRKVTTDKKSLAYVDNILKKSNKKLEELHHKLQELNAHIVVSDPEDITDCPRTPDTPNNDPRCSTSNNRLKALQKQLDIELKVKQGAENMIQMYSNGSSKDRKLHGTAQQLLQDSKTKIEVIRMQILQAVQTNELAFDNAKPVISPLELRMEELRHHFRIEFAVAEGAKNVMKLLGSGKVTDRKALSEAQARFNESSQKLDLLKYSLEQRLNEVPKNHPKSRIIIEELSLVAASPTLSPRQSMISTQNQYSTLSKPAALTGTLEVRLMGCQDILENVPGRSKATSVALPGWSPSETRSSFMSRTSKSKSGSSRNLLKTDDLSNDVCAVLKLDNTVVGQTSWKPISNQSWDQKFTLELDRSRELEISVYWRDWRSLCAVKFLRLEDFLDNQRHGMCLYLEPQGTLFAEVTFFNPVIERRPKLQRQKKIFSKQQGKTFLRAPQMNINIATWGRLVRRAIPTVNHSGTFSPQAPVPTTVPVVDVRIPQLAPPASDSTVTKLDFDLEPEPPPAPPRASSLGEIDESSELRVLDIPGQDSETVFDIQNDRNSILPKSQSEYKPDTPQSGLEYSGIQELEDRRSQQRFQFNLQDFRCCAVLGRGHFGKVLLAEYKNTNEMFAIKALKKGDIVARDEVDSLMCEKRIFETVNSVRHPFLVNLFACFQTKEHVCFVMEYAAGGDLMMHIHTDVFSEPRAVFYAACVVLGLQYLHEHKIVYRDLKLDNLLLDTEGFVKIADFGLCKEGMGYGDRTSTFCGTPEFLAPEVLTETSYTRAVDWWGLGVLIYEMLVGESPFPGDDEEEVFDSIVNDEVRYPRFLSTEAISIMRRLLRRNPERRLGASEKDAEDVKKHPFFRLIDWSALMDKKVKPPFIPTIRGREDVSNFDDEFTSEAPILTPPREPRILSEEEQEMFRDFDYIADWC
Sequence of MAP kinase-interacting serine/threonine-protein kinase 1 (Homo sapiens) (Q9BUB5 whole entry, looked up): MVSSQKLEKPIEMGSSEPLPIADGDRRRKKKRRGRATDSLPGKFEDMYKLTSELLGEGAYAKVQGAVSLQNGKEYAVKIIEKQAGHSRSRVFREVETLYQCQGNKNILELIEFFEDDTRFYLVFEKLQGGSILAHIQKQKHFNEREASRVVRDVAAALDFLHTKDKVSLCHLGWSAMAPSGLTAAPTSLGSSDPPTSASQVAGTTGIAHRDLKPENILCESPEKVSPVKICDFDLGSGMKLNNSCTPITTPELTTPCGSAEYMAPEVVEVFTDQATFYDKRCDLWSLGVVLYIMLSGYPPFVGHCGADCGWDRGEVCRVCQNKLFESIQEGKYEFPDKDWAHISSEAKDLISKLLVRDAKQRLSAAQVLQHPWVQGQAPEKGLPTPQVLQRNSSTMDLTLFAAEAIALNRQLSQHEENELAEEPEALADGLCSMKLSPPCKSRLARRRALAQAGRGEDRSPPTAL
Sequence of Mitogen-activated protein kinase 11 (Homo sapiens) (Q15759 whole entry): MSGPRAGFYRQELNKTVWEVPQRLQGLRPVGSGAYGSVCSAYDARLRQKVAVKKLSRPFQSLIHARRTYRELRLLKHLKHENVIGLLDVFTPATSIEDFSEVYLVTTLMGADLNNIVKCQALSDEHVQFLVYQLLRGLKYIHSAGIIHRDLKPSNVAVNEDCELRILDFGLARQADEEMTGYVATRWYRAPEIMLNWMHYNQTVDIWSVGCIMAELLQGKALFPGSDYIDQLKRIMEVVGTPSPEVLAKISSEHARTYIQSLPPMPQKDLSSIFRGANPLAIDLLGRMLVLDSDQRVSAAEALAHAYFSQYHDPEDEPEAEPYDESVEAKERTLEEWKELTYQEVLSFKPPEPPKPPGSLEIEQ
Sequence of Serine/threonine-protein kinase Nek6 (Homo sapiens) (Q9HC98 whole entry): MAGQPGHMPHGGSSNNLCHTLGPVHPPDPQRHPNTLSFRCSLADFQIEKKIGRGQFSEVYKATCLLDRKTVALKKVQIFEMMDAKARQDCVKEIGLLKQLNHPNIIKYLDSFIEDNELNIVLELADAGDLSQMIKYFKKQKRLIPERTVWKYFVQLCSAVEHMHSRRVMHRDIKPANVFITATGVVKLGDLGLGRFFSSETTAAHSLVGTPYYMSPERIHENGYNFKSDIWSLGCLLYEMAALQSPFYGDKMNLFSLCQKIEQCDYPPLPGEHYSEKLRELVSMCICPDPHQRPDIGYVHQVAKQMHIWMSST
Sequence of Mitogen-activated protein kinase 1 (Homo sapiens) (P28482 whole entry): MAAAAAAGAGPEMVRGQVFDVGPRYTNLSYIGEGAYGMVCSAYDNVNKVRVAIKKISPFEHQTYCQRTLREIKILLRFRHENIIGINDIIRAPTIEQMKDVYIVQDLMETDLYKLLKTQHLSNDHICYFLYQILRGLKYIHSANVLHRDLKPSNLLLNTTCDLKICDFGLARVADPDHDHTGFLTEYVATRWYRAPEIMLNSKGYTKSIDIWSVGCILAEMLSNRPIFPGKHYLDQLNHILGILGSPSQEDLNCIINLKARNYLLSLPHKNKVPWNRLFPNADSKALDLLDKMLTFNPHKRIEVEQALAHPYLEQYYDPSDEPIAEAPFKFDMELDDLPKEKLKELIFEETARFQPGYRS
Sequence of 3-phosphoinositide-dependent protein kinase 1 (Homo sapiens) (O15530 whole entry): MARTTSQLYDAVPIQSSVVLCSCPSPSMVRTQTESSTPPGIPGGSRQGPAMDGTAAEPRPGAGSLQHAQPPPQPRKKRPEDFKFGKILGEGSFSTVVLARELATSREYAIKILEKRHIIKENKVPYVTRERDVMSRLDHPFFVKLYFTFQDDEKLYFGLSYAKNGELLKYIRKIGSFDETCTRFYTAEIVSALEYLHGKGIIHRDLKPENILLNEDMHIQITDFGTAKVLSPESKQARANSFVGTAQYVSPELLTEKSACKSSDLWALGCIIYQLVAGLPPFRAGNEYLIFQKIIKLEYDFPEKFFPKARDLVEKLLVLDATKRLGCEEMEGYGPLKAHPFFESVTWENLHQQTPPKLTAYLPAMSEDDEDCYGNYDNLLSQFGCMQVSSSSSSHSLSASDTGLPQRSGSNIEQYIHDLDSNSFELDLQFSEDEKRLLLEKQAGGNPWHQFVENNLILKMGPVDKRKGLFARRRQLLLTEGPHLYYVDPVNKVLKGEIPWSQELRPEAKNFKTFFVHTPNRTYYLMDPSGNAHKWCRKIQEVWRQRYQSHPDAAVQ
Sequence of Ribosomal protein S6 kinase alpha-1 (Homo sapiens) (Q15418 whole entry): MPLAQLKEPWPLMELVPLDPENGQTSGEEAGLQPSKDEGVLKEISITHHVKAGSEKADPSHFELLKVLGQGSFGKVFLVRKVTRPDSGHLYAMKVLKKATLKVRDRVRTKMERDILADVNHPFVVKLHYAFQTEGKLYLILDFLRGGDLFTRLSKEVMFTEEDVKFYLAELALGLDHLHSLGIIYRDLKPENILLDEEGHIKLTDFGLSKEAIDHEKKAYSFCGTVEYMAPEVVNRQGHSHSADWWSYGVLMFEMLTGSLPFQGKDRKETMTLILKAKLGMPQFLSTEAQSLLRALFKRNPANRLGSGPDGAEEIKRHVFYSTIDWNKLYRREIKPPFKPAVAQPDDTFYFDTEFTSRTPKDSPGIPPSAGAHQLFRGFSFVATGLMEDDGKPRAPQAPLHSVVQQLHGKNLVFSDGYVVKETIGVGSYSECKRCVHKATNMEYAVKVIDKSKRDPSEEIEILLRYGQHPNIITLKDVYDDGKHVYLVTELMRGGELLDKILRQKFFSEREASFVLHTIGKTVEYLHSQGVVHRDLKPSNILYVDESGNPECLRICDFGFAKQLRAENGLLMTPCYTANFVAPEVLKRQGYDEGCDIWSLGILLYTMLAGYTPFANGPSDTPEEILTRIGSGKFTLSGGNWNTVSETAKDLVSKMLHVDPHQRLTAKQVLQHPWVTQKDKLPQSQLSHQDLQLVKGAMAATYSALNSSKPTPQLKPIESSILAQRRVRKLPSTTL

SMILES: N=C(N)NCCC[C@@H](NC(=O)[C@@H](CCCNC(=N)N)NC(=O)[C@@H](CCCNC(=N)N)NC(=O)[C@@H](CCCNC(=N)N)NC(=O)[C@@H](CCCNC(=N)N)NC(=O)[C@@H](CCCNC(=N)N)NC(=O)CCCCCNC(=O)[C@H]1O[C@@H](n2cnc3c(N)ncnc32)[C@H](O)[C@@H]1O)C(N)=O
- Activity [1]: 81%
- Activity [2]: 7%
- Activity [3]: 56%
- Activity [4]: 28%
- Activity [5]: 2%
- Activity [6]: 62%
- Activity [7]: 92%
- Activity [8]: 104%
- Activity [9]: 58%
- Activity [10]: 77%
- Activity [11]: 88%
- Activity [12]: 40%
- IC50 [13]: 109 nM
- Activity [14]: 85%
- Activity [15]: 94%
- Activity [16]: 99%
- Activity [17]: 16%
- Activity [18]: 100%
- Activity [19]: 82%
- Activity [20]: 102%
- Activity [21]: 103%
- Activity [22]: 31%
- Activity [23]: 94%
- Activity [24]: 88%
- Activity [25]: 106%
